Experimental data as given in ChEMBL document CHEMBL1158759, “Cytotoxic bisindole alkaloids from a marine sponge Spongosorites sp” (J Nat Prod, 2005).
Converted amounts (≈) assume the structure as drawn.

Key:
[1] = system: SK-OV-3; assay: Cytotoxicity against human SKOV3 cells after 48 hrs by SRB assay; type: functional; conditions: SK-OV-3, 48 h, read-out: ED50 (the source's name)
Outline: (§1)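 Cells in exponential growth were seeded at (1-2) × 10^4 per well and grown 24 h. Cells were fixed with cold TCA and stained with 0.4% SRB in 1% acetic acid. Dye was solubilized in 10 mM unbuffered Tris base and A520 read.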

[2] = system: SK-MEL-2; assay: Cytotoxicity against human SK-MEL-2 cells after 48 hrs by SRB assay; type: functional; conditions: SK-MEL-2, 48 h, read-out: ED50 (the source's name); outline: as §1
[3] = system: Streptococcus pyogenes; assay: Antibacterial activity against Streptococcus pyogenes 308A; type: functional
Outline: (§2)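 Agar dilution on Mueller Hinton agar holding 17 serial dilutions of sample (final 25 to 0.002 µg/mL), with meropenem and imipenem as standards. Strains were pre-grown 18 h at 37 °C in Fleisch extract broth, with 10% horse serum for some strains.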

[4] = system: Staphylococcus aureus; assay: Antibacterial activity against Staphylococcus aureus 285; type: functional; outline: as §2
[5] = system: Staphylococcus aureus; assay: Antibacterial activity against Staphylococcus aureus SG511; type: functional; outline: as §2
[6] = system: Pseudomonas aeruginosa; assay: Antibacterial activity against Pseudomonas aeruginosa 1771M; type: functional; outline: as §2
[7] = system: Klebsiella oxytoca; assay: Antibacterial activity against Klebsiella oxytoca 1082; type: functional; outline: as §2
[8] = system: Streptococcus pyogenes; assay: Antibacterial activity against Streptococcus pyogenes 77A; type: functional; outline: as §2
[9] = system: XF498; assay: Cytotoxicity against human XF498 cells after 48 hrs by SRB assay; type: functional; conditions: XF498, 48 h, read-out: ED50 (the source's name); outline: as §1
[10] = system: HCT-15; assay: Cytotoxicity against human HCT15 cells after 48 hrs by SRB assay; type: functional; conditions: HCT-15, 48 h, read-out: ED50 (the source's name); outline: as §1
[11] = system: Enterococcus faecium; assay: Antibacterial activity against Streptococcus faecium MD 8b; type: functional; outline: as §2
[12] = system: A549; assay: Cytotoxicity against human A549 cells after 48 hrs by SRB assay; type: functional; conditions: A549, 48 h, read-out: ED50 (the source's name); outline: as §1
[13] = system: Escherichia coli; assay: Antibacterial activity against Escherichia coli DC2; type: functional; outline: as §2
[14] = system: Staphylococcus aureus; assay: Antibacterial activity against Staphylococcus aureus 503; type: functional; outline: as §2
[15] = system: P388; assay: Cytotoxicity against mouse P388 cells; type: functional, cell-based

Structure (SMILES)	EC50 [1]	EC50 [2]	MIC [3]	MIC [4]	MIC [5]	MIC [6]	MIC [7]	MIC [8]	EC50 [9]	EC50 [10]	MIC [11]	EC50 [12]	MIC [13]	MIC [14]	IC50 [15]
O=C1NC[C@@H](c2c[nH]c3cc(Br)ccc23)N[C@H]1c1c[nH]c2cc(Br)ccc12 (relative stereo) [CIS-3,4-DIHYDROHAMACANTHIN B]	3.62 µg/mL (≈ 7.42 µM)	3.85 µg/mL (≈ 7.89 µM)	12.5 µg/mL (≈ 25.6 µM)	25 µg/mL (≈ 51.2 µM)	12.5 µg/mL (≈ 25.6 µM)	25 µg/mL (≈ 51.2 µM)	25 µg/mL (≈ 51.2 µM)	25 µg/mL (≈ 51.2 µM)	3.22 µg/mL (≈ 6.6 µM)	2.83 µg/mL (≈ 5.8 µM)	> 25 µg/mL	3.41 µg/mL (≈ 6.99 µM)	25 µg/mL (≈ 51.2 µM)	25 µg/mL (≈ 51.2 µM)	–
O=C(c1nc(-c2c[nH]c3cc(Br)ccc23)c[nH]1)c1c[nH]c2cc(O)ccc12 [BROMOTOPSENTIN]	28.1 µg/mL (≈ 66.8 µM)	7.02 µg/mL (≈ 16.7 µM)	–	–	–	–	–	–	15 µg/mL (≈ 35.6 µM)	> 30 µg/mL	–	> 30 µg/mL	–	–	7 µg/mL (≈ 16.6 µM)
COc1cccc2c1C(=O)c1c(O)c3c(c(O)c1C2=O)C[C@@](O)(C(=O)CO)C[C@@H]3O[C@H]1C[C@H](N)[C@H](O)[C@H](C)O1 [DOXORUBICIN]	0.03 µg/mL (≈ 0.0552 µM)	0.01 µg/mL (≈ 0.0184 µM)	–	–	–	–	–	–	0.01 µg/mL (≈ 0.0184 µM)	0.05 µg/mL (≈ 0.092 µM)	–	0.01 µg/mL (≈ 0.0184 µM)	–	–	–
C[C@@H](O)[C@H]1C(=O)N2C(C(=O)O)=C(SCCNC=N)C[C@H]12 [IMIPENEM ANHYDROUS]	–	–	0.004 µg/mL (≈ 0.0134 µM)	0.013 µg/mL (≈ 0.0434 µM)	0.013 µg/mL (≈ 0.0434 µM)	0.098 µg/mL (≈ 0.327 µM)	0.195 µg/mL (≈ 0.651 µM)	0.004 µg/mL (≈ 0.0134 µM)	–	–	0.781 µg/mL (≈ 2.61 µM)	–	0.195 µg/mL (≈ 0.651 µM)	0.007 µg/mL (≈ 0.0234 µM)	–
C[C@@H](O)[C@H]1C(=O)N2C(C(=O)O)=C(S[C@@H]3CN[C@H](C(=O)N(C)C)C3)[C@H](C)[C@H]12 [MEROPENEM]	–	–	0.007 µg/mL (≈ 0.0183 µM)	0.195 µg/mL (≈ 0.509 µM)	0.098 µg/mL (≈ 0.256 µM)	0.098 µg/mL (≈ 0.256 µM)	0.049 µg/mL (≈ 0.128 µM)	0.007 µg/mL (≈ 0.0183 µM)	–	–	6.25 µg/mL (≈ 16.3 µM)	–	0.025 µg/mL (≈ 0.0652 µM)	0.049 µg/mL (≈ 0.128 µM)	–
O=C(c1nc(-c2c[nH]c3ccccc23)c[nH]1)c1c[nH]c2cc(O)ccc12 [TOPSENTIN]	> 30 µg/mL	> 30 µg/mL	–	–	–	–	–	–	> 30 µg/mL	13.3 µg/mL (≈ 38.9 µM)	–	> 30 µg/mL	–	–	2 µg/mL (≈ 5.84 µM)
